Data set [1] deals with Raji. As to the kind of experiment: Inhibition of TPA-induced EBV-early antigen activation in human Raji cells assessed as EA activation at 500 molar ratio after 48 hrs relative to control. The data set is classed as cell-based. Also noted: scale not given: the % may be the effect or the level left. Conditions: human gammaherpesvirus 4. The procedure, abridged: (§1)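 Raji cells (non-producer sub-line, spontaneous EA under 0.1%) at 1×10^6/mL, incubated 37 °C for 48 h with n-butyric acid (4 mmol), TPA (32 pmol in DMSO) and compound in DMSO. Dose expressed as mol ratio to TPA (1000, 500, 100, 10). EA-positive cells were detected by indirect immunofluorescence with NPC patient serum, at least 500 cells counted. Assays were run in triplicate. Results are relative to butyrate+TPA control (100%). IC50 given in nM.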

The test system of data set [2] is Raji. As to the kind of experiment: Inhibition of TPA-induced EBV-early antigen activation in human Raji cells assessed as EA activation at 100 molar ratio after 48 hrs relative to control. It counts as cell-based. Conditions: human gammaherpesvirus 4. The method, boiled down: as §1
The test system of data set [3] is Raji. Kind of data set: Inhibition of TPA-induced EBV-early antigen activation in human Raji cells assessed as EA activation at 10 molar ratio after 48 hrs relative to control. It counts as cell-based. Also noted: scale not given: the % may be the effect or the level left. Conditions: human gammaherpesvirus 4. The method, boiled down: as §1
The test system of data set [4] is Mus musculus. Kind of data set: Inhibition of DMBA-induced and TPA-promoted carcinogenesis in ICR mouse assessed as reduction of mouse bearing papillomas width at 85 nmol administered 1 hr before TPA treatment measured after 20 weeks. It counts as functional. The procedure, abridged:
(§2)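 Female SPF ICR mice, 6 weeks old, 15 per group, backs shaved. Initiation was one topical dose of DMBA (390 nmol) in acetone 0.1 mL. Promotion was TPA (1.7 nmol) twice weekly, with compound given topically at 85 nmol. Papilloma incidence and papillomas per mouse were followed to week 20, and tumor length and width were recorded. Significance was set at P<0.05 versus the DMBA/TPA control.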

Data set [5] is described as follows: Cytotoxicity against human Raji cells carrying EBV genome assessed as cell viability at 1000 molar ratio by trypan blue staining method. The data set is classed as cell-based. The note with it: read-out: Activity. The procedure, abridged:
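Raji cells (EBV genome-carrying, in RPMI-1640 with 10% FBS) at 1×10^6/mL, incubated 48 h at 37 °C with n-butyric acid (4 mmol), TPA (32 pmol) and test compound in DMSO. Viability scored by Trypan Blue staining. Molar ratio means mol of compound per mol of TPA (32 pmol).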

Data set [6] relates to Mus musculus. As to the kind of experiment: Inhibition of DMBA-induced and TPA-promoted carcinogenesis in ICR mouse assessed as reduction of mouse bearing papillomas at 85 nmol administered 1 hr before TPA treatment measured after 20 weeks. The data set is classed as functional. The procedure, abridged:
as §2

Data set [7] is filed under the species Mus musculus. As to the kind of experiment: Toxicity in ICR mouse assessed as lesional damage at 85 nmol. The data set is classed as organism-based. Conditions: in vivo.
Data set [8] relates to Mus musculus. As to the kind of experiment: Inhibition of DMBA-induced and TPA-promoted carcinogenesis in ICR mouse assessed as reduction of mouse bearing papillomas length at 85 nmol administered 1 hr before TPA treatment measured after 20 weeks. The data set is classed as functional. The method, boiled down:
as §2

Data set [9] relates to Raji. As to the kind of experiment: Inhibition of TPA-induced EBV-early antigen activation in human Raji cells assessed as EA activation at 1000 molar ratio after 48 hrs relative to control. It counts as cell-based. The arrangement: scale not given: the % may be the effect or the level left. Conditions: human gammaherpesvirus 4. The method, boiled down: as §1
For data set [10], the species on record is Mus musculus. As to the kind of experiment: Toxicity in ICR mouse assessed as ulcer at 85 nmol. Conditions: in vivo. It counts as organism-based.
Data set [11] is filed under the species Mus musculus. As to the kind of experiment: Toxicity in ICR mouse assessed as change in body weight at 85 nmol. Conditions: in vivo. It counts as organism-based.
Data set [12] deals with Mus musculus. As to the kind of experiment: Inhibition of DMBA-induced and TPA-promoted carcinogenesis in ICR mouse assessed as reduction of mouse bearing papillomas at 85 nmol administered 1 hr before TPA treatment measured after 10 to 15 weeks. It counts as functional. The procedure, abridged: as §2
Data set [13] concerns Mus musculus. Kind of data set: Toxicity in ICR mouse assessed as edema at 85 nmol. The data set is classed as organism-based. Conditions: in vivo.
Data set [14] in a line: Inhibition of TPA-induced EBV-early antigen activation in human Raji cells assessed as EA activation after 48 hrs. The data set is classed as cell-based, human gammaherpesvirus 4. The procedure, abridged: as §1
For data set [15], the species on record is Mus musculus. Kind of data set: Toxicity in ICR mouse assessed as erosion at 85 nmol. It counts as organism-based. Conditions: in vivo.

Take `CO[C@@H]1CC[C@@]2(C)[C@@H](CC[C@@]3(C)C[C@]45CC[C@@H]6C(C)(C)[C@H](OC(=O)CC(C)(C)C(=O)O)CC[C@@]6(C)[C@@]4(CC[C@@H]32)O5)C1(C)C`: the Activity in the data set on Raji [1] is 26.6%; in the data set on Raji [3], 89.6%; in the data set on Mus musculus [4], 17 mm; in the data set listed under Mus musculus [7], “Non-toxic”; in the data set on Mus musculus [8], 18 mm; with Raji [9], 0%. Further, the Activity entry in the data set filed under Mus musculus [10], in the data set listed under Mus musculus [11], in the data set with Mus musculus [13] and in the data set filed under Mus musculus [15] was “Non-toxic” throughout. Moreover, in the data set with Raji [2], the EA activation relative to control is 68.4%. The viability at 1000 molar ratio in [5] turned out to be 60%. For the same compound, the “inhibition (INH)” value with Mus musculus [6] was 93.3%; with Mus musculus [12], 26.6%. Besides, the IC50 in data set [14] stood at 0.23 µM.

Broadly, the IC50 is the concentration that inhibits the measured activity by half.

For the origin of these results see ChEMBL document CHEMBL1821568, “Conjugates of 3α-methoxyserrat-14-en-21β-ol (PJ-1) and 3β-methoxyserrat-14-en-21β-ol (PJ-2) as cancer chemopreventive agents” (Eur J Med Chem, 2011).
